Screening data (PubChem BioAssay)
The list is not random: actives were taken first. Their share in the collection is about 3.4%.
UCH37 inh = inhibitors of human UCH37 deubiquitinase, primary screen, biochemical, Ub-AMC cleavage, fluorescence | Ubiquitin carboxyl-terminal hydrolase isozyme L5 (Homo sapiens), Q9Y5K5 | purified proteasome/UCH37 | inhibition, % (test concentration not listed) | 330,000 tested, 0.33% active;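 active = mean inhibition over replicate wells above about 20%, limit read from the data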;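 also: 0% = compound-free wells with enzyme and 100% = wells lacking proteasome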
Target sequence (Q9Y5K5 whole entry, looked up): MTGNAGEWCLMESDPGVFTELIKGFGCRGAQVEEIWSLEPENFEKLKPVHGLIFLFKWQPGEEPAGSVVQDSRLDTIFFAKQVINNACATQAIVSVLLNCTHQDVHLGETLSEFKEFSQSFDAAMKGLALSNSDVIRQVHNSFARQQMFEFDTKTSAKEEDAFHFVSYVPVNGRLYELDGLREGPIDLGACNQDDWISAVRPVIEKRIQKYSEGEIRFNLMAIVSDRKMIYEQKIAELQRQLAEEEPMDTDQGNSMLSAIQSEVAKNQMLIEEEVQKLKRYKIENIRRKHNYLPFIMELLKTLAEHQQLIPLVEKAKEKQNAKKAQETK
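assay system = human UCH37 enzyme supplied as purified proteasome complex | amount = proteasome at 0.15 nM in the dispensed enzyme solution | schedule = 30 min compound-proteasome preincubation then 25 min substrate reaction, room temperature | measured by = fluorescence, ex 355 nm, em 460 nm | benchmarks = no-proteasome wells (full inhibition) and compound-free wells (no inhibition)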
A3A deaminase = APOBEC3A ssDNA deaminase inhibitors, primary screen, selectivity assay for APOBEC3G inhibitor project, biochemical, FAM/TAMRA oligo cleavage fluorescence; DNA dC->dU-editing enzyme APOBEC-3A (Homo sapiens), P31941; recombinant A3A, FAM/TAMRA ssDNA deamination fluorescence; inhibition, % at 20 µM; 330,000 tested, 0.41% active;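 active = at least 40% inhibition at 20 µM here, with at most 30% in a related deaminase screen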;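 also: plate controls were A3A with DMSO for no effect and wells lacking A3A enzyme for full effect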
Target sequence (P31941 whole entry, looked up): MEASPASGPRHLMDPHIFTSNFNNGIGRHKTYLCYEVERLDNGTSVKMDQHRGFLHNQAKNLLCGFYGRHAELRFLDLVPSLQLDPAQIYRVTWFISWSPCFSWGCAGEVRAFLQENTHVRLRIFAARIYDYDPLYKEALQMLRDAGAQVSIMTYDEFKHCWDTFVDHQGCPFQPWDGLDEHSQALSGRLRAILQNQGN
PolyA inhibitor = polyadenylation inhibitors in yeast reporter cells, primary screen, luminescence, S. cerevisiae | S. cerevisiae SKY197-pL101 polyadenylation reporter, beta-gal luminescence; efflux-impaired pdr1/pdr3 knockout yeast; score 100 = 6 SD above DMSO | activity score, % at 12 µM | 300,000 tested, 0.02% active | AID 1875, 2009;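 active = lowest replicate activity score at least 50, where 100 means six control SD above control mean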;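 also: yeast exposed to compound for 9 h at 30 °C; higher score means more reporter readthrough which indicates perturbed polyadenylation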
Arr AP2 block = inhibitors of beta-arrestin/AP2 binding, primary screen, biochemical, GPCR trafficking, flow cytometry | 340,000 tested, 0.31% active | beta-arrestin 1 C-terminal peptide binding to AP2 beta2-adaptin appendage (human) | inhibition, % at 10 µM | AID 504490, 2011 | FITC-arrestin peptide / GST-AP2 beads; AP2 beta2 appendage carries R879A mutation;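 active = inhibition above a set limit, near 3 SD of compounds lacking own fluorescence, cut at about 54% in these data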;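 also: plate controls were DMSO wells for no effect and 5 µM unlabelled arrestin peptide for full effect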
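System: GST-AP2 R879A glutathione beads. Medium: PBS with 0.05% Tween 20 and 0.1% BSA. Also added: FITC-arrestin peptide, 50 nM. Incubation: 12 min plus 1 h, RT. Measured by: high-throughput flow cytometry of beads, ex 488, em 535 nm. Evaluation: percent drop in bead-associated FITC signal.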
A3G deaminase = APOBEC3G DNA deaminase inhibitors, primary screen, biochemical, fluorescence, single-stranded DNA substrate, uHTS | DNA dC->dU-editing enzyme APOBEC-3G (Homo sapiens), Q9HC16 | recombinant A3G, ssDNA deamination FAM/TAMRA fluorescence | inhibition, % at 20 µM | 330,000 tested, 0.28% active | AID 493012, 2011;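 active = inhibition of at least 40% at 20 µM, with no more than 30% in the related APOBEC3A deaminase screen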;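 also: plate controls were DMSO wells with A3G for no effect and wells lacking A3G enzyme for full effect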
AHR act = AHR activators, primary screen, cell-based, luminescence, luciferase reporter, human; activation, % at 5 µM; Aryl hydrocarbon receptor (Homo sapiens), P35869; 320,000 tested, 2.5% active; AHR-responsive luciferase reporter cells; in the data active = activation above about 47%;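 also: 0% = vehicle wells and 100% = reference agonist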
UCH37 reconfirm = retest of human UCH37 deubiquitinase inhibitors, confirmation, biochemical, Ub-AMC cleavage rate, fluorescence; shares compounds with UCH37 inh; Proteasome-bound UCH37; inhibition, % at 20 µM; 480 tested, 27% active; AID 624100, 2012;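 active = average inhibition over replicates above about 50%, so the earlier screening hit is confirmed, limit read from the data; inactive = the rest, counted as false positives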;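 also: based on cleavage rate fitted by regression over a 30 min kinetic read; 0% = proteasome plus Ub-AMC and 100% = Ub-AMC without proteasome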
Numbers without * were called inactive.

What do the screens show for `COCc1cc(=O)[nH]c(N=C(N)Nc2ccc(Oc3ccccc3)cc2)n1`?
UCH37 inh: 0.8

Results for COc1cc(C=NNC(=O)Nc2ccccc2)ccc1OC(C)=O ?
UCH37 inh: 2.9

What do the screens show for `Cc1ccc2c(c1C)NC(=O)C2(O)CC(=O)c1ccc2c(c1)OCO2` (stereo unspecified)?
UCH37 inh: 0.9; A3A deaminase: 1.1; PolyA inhibitor: 4.6; Arr AP2 block: 5.5; A3G deaminase: -4.4; AHR act: 7.0

How did NS(=O)(=O)c1ccc(NC(=O)COC(=O)c2ccc([N+](=O)[O-])s2)cc1 do in these assays?
UCH37 inh: 68.9*; A3A deaminase: -1.9; PolyA inhibitor: -6.6; Arr AP2 block: -4.3; A3G deaminase: -8.2; AHR act: 1.3; UCH37 reconfirm: -9.4

How did COc1ccc(C=NNC(=O)c2[nH]nc3c2CCc2ccccc2-3)cc1OC do in these assays?
UCH37 inh: -219.6

What do the screens show for `O=C(/C=C/c1ccccc1)NC(=S)Nc1ccc(CN2CCOCC2)cc1`?
UCH37 inh: 6.2; A3A deaminase: 0.8; PolyA inhibitor: -14.0; Arr AP2 block: -5.8; A3G deaminase: 2.5; AHR act: 2.9

Results for Cc1ccc(SCc2cc(=O)[nH]c(N=C(N)Nc3cccc4ccccc34)n2)cc1 ?
UCH37 inh: 2.0

Results for O=C(c1cc2cc(F)ccc2[nH]1)N1CCN(Cc2ccc3c(c2)OCO3)CC1 ?
UCH37 inh: -0.9; A3A deaminase: -1.1; PolyA inhibitor: 1.4; Arr AP2 block: 16.5; A3G deaminase: 3.5; AHR act: 17.6

How did FC(F)(F)c1ccc(NN=Cc2cccnc2)nc1 do in these assays?
UCH37 inh: 8.6

Results for O=C(CNC(=O)c1ccc2c(c1)OCCO2)NN=Cc1ccc([N+](=O)[O-])cc1 ?
UCH37 inh: 3.5

What do the screens show for `COc1ccccc1N1CCN(N=Cc2ccc(OC)c(OC)c2OC)CC1`?
UCH37 inh: 2.0

Results for COc1ccc(OC)c(-c2csc(NC(=O)CSc3ccc(Br)cc3)n2)c1 ?
UCH37 inh: 5.2; A3A deaminase: -1.5; PolyA inhibitor: 10.6; Arr AP2 block: 1.4; A3G deaminase: -9.5; AHR act: 21.5

Results for CC(NC(=O)COC(=O)c1ccc([N+](=O)[O-])s1)c1ccccc1 (stereo unspecified) ?
UCH37 inh: 33.0*; A3A deaminase: 0.9; PolyA inhibitor: -12.0; Arr AP2 block: -3.2; A3G deaminase: 1.6; AHR act: -0.1; UCH37 reconfirm: 11.5

Results for Cc1[nH][nH]c(=O)c1C(c1ccc(-c2cccc(Cl)c2)o1)c1c(C)[nH][nH]c1=O ?
UCH37 inh: 80.5*; A3A deaminase: -5.8; PolyA inhibitor: 8.9; Arr AP2 block: 3.6; A3G deaminase: 36.3; AHR act: 3.9; UCH37 reconfirm: 84.0*

How did CSc1cccc(NC(=O)c2c(Cl)cnn2C)c1 do in these assays?
UCH37 inh: 2.8; A3A deaminase: 1.4; PolyA inhibitor: -1.0; Arr AP2 block: -5.4; A3G deaminase: -6.2; AHR act: 8.5

What do the screens show for `COc1cc(C=Nn2cnnc2-n2nc(C)cc2C)cc([N+](=O)[O-])c1O`?
UCH37 inh: 29.2*; UCH37 reconfirm: 25.5

What do the screens show for `CN(CC(=O)Nc1ccccc1Cl)C(=O)COC(=O)c1cccs1`?
UCH37 inh: 4.8; A3A deaminase: -1.5; Arr AP2 block: 0.0; A3G deaminase: -4.9; AHR act: -0.2

What do the screens show for `CCCNS(=O)(=O)c1ccc(OCC(=O)NCCC2=CCCCC2)cc1`?
UCH37 inh: 36.4*; A3A deaminase: -0.5; PolyA inhibitor: 15.6; Arr AP2 block: 0.9; A3G deaminase: -5.8; AHR act: -0.7; UCH37 reconfirm: 45.3

What do the screens show for `O=[N+]([O-])c1cc(F)c2cccnc2c1O`?
UCH37 inh: 29.1*; A3A deaminase: 4.1; PolyA inhibitor: 4.7; Arr AP2 block: -3.1; A3G deaminase: -0.4; AHR act: 18.3; UCH37 reconfirm: 48.0

How did CCOC(=O)c1c(C)oc2c1C(=O)c1ccccc1C2=O do in these assays?
UCH37 inh: 27.8*; A3A deaminase: 4.2; Arr AP2 block: 11.6; A3G deaminase: -5.4; AHR act: 14.1; UCH37 reconfirm: 29.0

What do the screens show for `COc1ccccc1N1CCN(N=Cc2sccc2C)CC1`?
UCH37 inh: 1.9

How did O=C(COC(=O)c1ccc([N+](=O)[O-])s1)NC(=O)NCc1ccccc1 do in these assays?
UCH37 inh: 67.2*; A3A deaminase: -2.1; PolyA inhibitor: -4.5; Arr AP2 block: 11.9; A3G deaminase: -1.6; AHR act: -3.1; UCH37 reconfirm: 9.6

How did CCC(=O)N(C1=C(NC(C)C)C(=O)c2ccccc2C1=O)C(C)C do in these assays?
UCH37 inh: 46.4*; A3A deaminase: -1.6; PolyA inhibitor: -19.7; Arr AP2 block: 27.1; A3G deaminase: -3.9; AHR act: -0.5; UCH37 reconfirm: 21.7

How did O=C(CCN1C(=O)/C(=C\c2ccccc2)SC1=S)NNC(=O)c1ccncc1 do in these assays?
UCH37 inh: 9.6; A3A deaminase: -2.8; PolyA inhibitor: -1.2; Arr AP2 block: -16.7; A3G deaminase: -4.6; AHR act: 3.3

What do the screens show for `O=C(NC1(O)C(=O)c2ccccc2C1=O)c1c(Cl)cccc1Cl`?
UCH37 inh: 80.5*; A3A deaminase: -5.1; PolyA inhibitor: 7.1; Arr AP2 block: -12.1; A3G deaminase: -7.2; AHR act: 1.8; UCH37 reconfirm: 51.8*

Results for CC(=NOC(=O)C1CC1)c1cc(-c2ccc(Cl)cc2)no1 ?
UCH37 inh: 0.7

What do the screens show for `O=C1Nc2ccccc2C1=O`?
UCH37 inh: 2.9; A3A deaminase: 0.1; PolyA inhibitor: -12.1; Arr AP2 block: 35.1; A3G deaminase: -8.3; AHR act: 4.5

What do the screens show for `COC(=O)COc1ccc(S(=O)(=O)NCCC2=CCCCC2)cc1C`?
UCH37 inh: 54.7*; A3A deaminase: 1.2; PolyA inhibitor: -22.0; Arr AP2 block: 7.6; A3G deaminase: -5.4; AHR act: -0.7; UCH37 reconfirm: 60.4*

How did Cc1nc(C(F)(F)F)c(C(=O)NN=C(N)c2cccnc2)s1 do in these assays?
UCH37 inh: 5.2

Results for Cc1n[nH]c(=O)nc1NN=Cc1cccs1 ?
UCH37 inh: 7.9
